High-throughput results deposited in PubChem by several laboratories.
PfGluPho inh: PfG6PD (Plasmodium falciparum) enzyme inhibition | PfGluPho enzyme, NADPH resazurin-diaphorase fluorescence | inhibition, % at 20 µM | actives 0.78% (n = 350,000) | AID 504690;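 active = inhibition reaching at least a set limit at 20 µM in the primary screen, cut at about 59% in these data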;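 note: 0% = DMSO wells with substrate and 100% = DMSO wells lacking glucose-6-phosphate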
Neddyl block: inhibitors of human cullin neddylation; P61081+Q13564; TR-FRET cullin neddylation, biochemical; inhibition, % at 25 µM; actives 0.58% (n = 360,000); in the data active = inhibition above about 36%
HKDC1 inh: HKDC1 (human) hexokinase inhibition; Q2TB90; recombinant HKDC1, G6PDH/diaphorase resazurin coupled fluorescence; inhibition, % at 20 µM; actives 0.16% (n = 340,000); AID 493160;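 active = inhibition above about 35% when tested at 20 µM, limit read from the data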;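 note: plate controls were DMSO wells with enzyme for no effect and DMSO wells lacking enzyme for full effect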
Target sequence (Q2TB90 whole entry, looked up): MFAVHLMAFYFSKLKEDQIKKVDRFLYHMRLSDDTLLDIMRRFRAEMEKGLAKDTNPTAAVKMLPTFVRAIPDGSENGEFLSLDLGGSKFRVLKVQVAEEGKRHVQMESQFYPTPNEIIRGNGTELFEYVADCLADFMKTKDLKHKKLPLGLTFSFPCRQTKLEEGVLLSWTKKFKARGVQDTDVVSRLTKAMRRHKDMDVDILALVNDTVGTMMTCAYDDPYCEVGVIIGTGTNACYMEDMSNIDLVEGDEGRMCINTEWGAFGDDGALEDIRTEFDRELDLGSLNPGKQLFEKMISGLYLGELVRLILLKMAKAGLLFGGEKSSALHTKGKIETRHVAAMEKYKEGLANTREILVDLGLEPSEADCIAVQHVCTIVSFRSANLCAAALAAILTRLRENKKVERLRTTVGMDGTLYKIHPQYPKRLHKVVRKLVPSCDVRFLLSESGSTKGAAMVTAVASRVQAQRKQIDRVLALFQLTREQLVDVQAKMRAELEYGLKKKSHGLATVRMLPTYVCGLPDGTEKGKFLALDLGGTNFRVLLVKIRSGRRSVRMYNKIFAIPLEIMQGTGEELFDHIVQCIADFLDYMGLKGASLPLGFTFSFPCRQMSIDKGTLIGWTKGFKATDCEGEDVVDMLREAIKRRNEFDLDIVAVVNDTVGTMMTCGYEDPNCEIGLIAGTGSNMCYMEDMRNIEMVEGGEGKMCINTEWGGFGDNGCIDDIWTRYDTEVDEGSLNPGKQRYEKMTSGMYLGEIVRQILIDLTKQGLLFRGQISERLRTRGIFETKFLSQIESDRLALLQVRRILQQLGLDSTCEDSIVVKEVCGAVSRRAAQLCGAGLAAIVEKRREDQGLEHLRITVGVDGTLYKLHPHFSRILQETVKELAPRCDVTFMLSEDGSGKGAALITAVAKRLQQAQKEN
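Assay system – recombinant HKDC1 (HK5) hexokinase enzyme, produced in-house · Input – HKDC1 at 5 µg/mL · Reagent – glucose plus 1 mM ATP as hexokinase substrates · Timing – 90 min reaction incubation at room temperature, dark · Measured by – G6PDH/diaphorase-coupled fluorescence, 1 mM NADP, 100 µM resazurin, 525/613 nm · Benchmarks – DMSO-enzyme wells negative, buffer-substituted wells positive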
M18AAP inhibitor: blocks P. falciparum M18 aspartyl aminopeptidase | recombinant PfM18AAP, H-Glu-NHMec fluorogenic cleavage | inhibition, % at 7.35 µM | actives 1.2% (n = 290,000);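 active = inhibition above the campaign mean inhibition over all tested compounds plus 3 SD, cut at about 28% in these data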;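 note: 0% = plate median of test compound wells and 100% = 2 mM ZnCl2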
Neddyl conf: confirmation of human cullin neddylation inhibitors; shares compounds with Neddyl block; TR-FRET cullin neddylation biochemical assay; calls only at 25 µM; actives 13% (n = 1,800); AID 652217; in the data active = inhibition above about 40%;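 note: neddylation substrate is the cullin 1 ring ligase complex with SKP2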
Active calls of the source: *; i = inactive; x = no result given; + = active, no number. This is a sample that favours compounds with a hit; in the whole collection about 2.2% have one here.

SMILES	PfGluPho inh	Neddyl block	HKDC1 inh	M18AAP inhibitor	Neddyl conf
Cc1cc(Cl)ccc1C(=O)C1CCCN(C(=O)c2cncs2)C1 (stereo not given)	9	-2	-2	-4	x
Oc1ccc(-c2csc(Nc3ncccn3)n2)c(O)c1	25	2	-11	18	x
Cc1c[n+](C)ccc1CC1C([N+](=O)[O-])=C[N-]c2ncnn21 (stereo not given)	6	-16	-6	21	x
COc1cc(/C=N/NC(=O)NC2CCCCC2)ccc1O	-4	-7	2	1	x
CN1C=CC2=C(C#N)C(N)C(C#N)(C#N)C(c3ccccc3)C2C1 (stereo not given)	11	43*	2	-8	i
COC(=O)[C@]12CCCCC=C1N(Cc1ccccc1)C(=O)[C@H](CC(=O)N1CCCCC1)C2	x	2	x	x	x
O=C(N/C(=C/c1ccco1)C(=O)N1CCCCCC1)c1ccccc1	-7	6	-6	17	x
CC1CCCN(c2ccc(C(=O)Nc3ccc4c(c3)OCO4)cc2[N+](=O)[O-])C1 (stereo not given)	44	-17	-5	-6	x
COc1cc(C2(c3ccc(O)c(OC)c3)C(=O)Nc3c(C)cc(Br)cc32)ccc1O	-30	2	5	x	x
COc1ccc2ccccc2c1C1CC(=O)N2CN(C)CSC2=C1C#N (stereo not given)	79*	-6	10	26	x
O=C(NCCCN1CCCC1=O)c1ccc(NS(=O)(=O)c2ccc(F)cc2)cc1	-4	6	-5	x	x
Cc1cccn2c(=O)c(C=NCc3ccccc3)c(NCCO)nc12	11	45*	-7	-9	+
Cc1ccc(NC(=S)NNC(C)(C)C)cc1	18	-2	-7	-3	x
N#Cc1c(F)cccc1N1CCOCC1	0	42*	-5	-4	i
CCN(CC(=O)Nc1ccc(Br)cc1)C(=O)c1nc2nc(C)cc(C)n2n1	1	-4	-5	x	x
COc1cc([C@H]2Oc3c(OC)cc(CCCO[C@@H]4O[C@H](CO)[C@@H](O)[C@H](O)[C@H]4O)cc3[C@@H]2CO)ccc1O	22	9	1	x	x
Cc1ccc(S(=O)(=O)N2C[C@H]3[C@H]4C(=O)N(Cc5ccccc5)C(=O)[C@H]4CC(=O)[C@H]3[C@@H]2c2cccc3ccccc23)cc1	x	-41	x	x	x
N#CCC(=O)N/N=C/c1ccc(OCc2ccccc2)cc1	-5	2	-7	30*	x
COC(=O)C1CCN(c2nc3ccccc3nc2C(C#N)C(=O)OCC(C)C)CC1 (stereo not given)	14	41*	-3	-10	i
COc1ccc(-c2cc(C(=O)N(C)CCc3ccc(OC)c(OC)c3)c3ccccc3n2)cc1	-8	46*	2	1	i
COc1cccc([C@@H]2CC=C(C(=O)O)[C@H](c3ccccc3)N2S(=O)(=O)c2ccc(C)cc2)c1	-4	-5	-2	x	x
Cc1ccn2c(=O)c(C(=O)NC3CCCCC3C)c(O)nc2c1 (stereo not given)	-23	44*	-2	x	i
COc1ccc(-c2ccnc3cc(C(=O)O)nn23)cc1	1	53*	6	-16	x
COC(=O)c1ccc(-c2ccc(/C=N/NC(=O)Cc3nnc(N)s3)o2)cc1	4	51*	1	9	i
CSc1ccc(-c2ccco2)nn1	5	16	-3	5	x
SMILES	PfGluPho inh	Neddyl block	HKDC1 inh	M18AAP inhibitor	Neddyl conf
COc1ccc(-c2cc(C(=O)NNC(=O)c3csc(N4CCOCC4)n3)c3ccccc3n2)cc1	-13	42*	2	x	i
O=[N+]([O-])c1cc([N+](=O)[O-])c2c(=Nc3ccccc3)n(-c3ccccc3)n(O)c2c1	47	-29	16	7	x
O=C(Nc1ccc(F)cc1F)Nc1ccc(F)cc1F	10	3	-8	-1	x
CCOc1ccc(-c2c(C(=O)N/N=C/c3ccc(OC(C)C)cc3)nnn2-c2nonc2N)cc1	11	37	-5	-6	x
O=C(NC1CCCC1)C(c1cccnc1)N(C(=O)c1ccco1)c1ccc(F)cc1 (stereo not given)	-8	-7	0	-4	x
O=C(NCc1ccccc1)N(Cc1cc2cc3c(cc2[nH]c1=O)OCO3)CC1CCCO1 (stereo not given)	-14	41*	-4	8	i
CCc1c(C(=O)N/N=C/c2ccc(OCc3ccc(F)cc3)c(OC)c2)nnn1-c1nonc1N	-3	43*	-3	-13	i
CCOc1cc(C(c2c(C)[nH][nH]c2=O)c2c(C)[nH][nH]c2=O)ccc1O	21	0	-2	30*	x
COCCn1nnnc1C(C(C)C)N(Cc1cccnc1)Cc1cc2cc(OC)ccc2[nH]c1=O (stereo not given)	-15	40*	-3	3	i
CCCCN(CCCC)C1=Nc2ccccc2N/C1=C(/C#N)C(=O)OCC	13	40*	5	13	i
O=C(Cc1ccc(Br)cc1)Nc1ccc(S(=O)(=O)Nc2ncccn2)cc1	-16	7	-6	-13	x
COc1cccc(OC)c1NC(=O)CN1CCN(C)CC1	4	-5	-4	-7	x
Cc1cc(C)n2c3c(c(C#N)c2n1)CCCC3	-14	41*	-7	-1	i
CC1(C)CC2(CCO1)C(Nc1ccccc1)=NC(=S)N2CC(N)=O (stereo not given)	-1	36*	-2	-2	i
CC1CC(C)CN(CCCNC(=O)c2cc3c(=O)[nH]c4ccccc4c3n2C)C1 (stereo not given)	-3	42*	4	1	i
Cc1ccc(C(=O)/C=C/c2ccc(-c3ccc(C)cc3)o2)cc1	40	2	6	-8	x
O=c1[nH][nH]c(-c2ccccc2O)c1C(C[N+](=O)[O-])c1cccc(Cl)c1 (stereo not given)	1	3	-10	30*	x
COC(=O)c1c(C(=O)OC)c2cc(C(=O)c3ccccc3)ccn2c1Cl	9	48*	-2	0	i
Nc1c(N(CCC2=CCCCC2)C(=O)C2CC2)c(=O)[nH]c(=O)n1Cc1ccccc1	2	1	5	-12	x
CCCCn1c(N)c(N(CC)C(=O)C2=NN(c3ccccc3)C(=O)CC2)c(=O)[nH]c1=O	18	-14	7	x	x
N#C/C(=C\c1ccccc1)C(=O)Nc1cccnc1	-10	-12	-2	2	x
O=C(O)CSc1nnc(NC(=O)c2ccc3c(c2)OCO3)s1	0	8	-9	1	x
COc1ccccc1N1CCN(CC(O)c2ccc3cc[nH]c3c2)CC1 (stereo not given)	-8	44*	0	0	i
CCOC(=O)c1c(N2C(=O)C=CC2=O)sc(C)c1C	67*	0	0	-43	x
CCOc1ccccc1CNc1ccc(N2CCOCC2)c(C(=O)O)c1	6	41*	-3	4	i
CCOc1ccc(N(CC(=O)N2CCOCC2)S(=O)(=O)c2ccc(SC)cc2)cc1	-14	1	-4	-4	x
